The EternaBench riboswitch data

System: MS2 coat protein
Experiment: apparent Kd, MS2 coat protein; higher = weaker binding; RNA-MaP array; FMN 200 µM where present
Procedure, shortened: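 In 100 mM Tris-HCl pH 7.5, 80 mM KCl, 4 mM MgCl2, BSA, DTT, yeast tRNA and Tween-20, SNAP-549-labelled MS2 coat protein was titrated from 0.7 or 1.5 nM, doubling to 3 µM, over designs transcribed by stalled E. coli RNA polymerase on Illumina sequencing-chip clusters. This was done first without ligand, then with ligand held constant. After green signal was normalised to red-channel RNA signal and control-cluster median Fmax, the apparent Kd was taken as the median of filtered per-cluster binding-curve fits.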

[1] = designed as: OFF switch for flavin mononucleotide, no ligand
[2] = ligand present: flavin mononucleotide, designed as: OFF switch for flavin mononucleotide
[3] = designed as: ON switch for flavin mononucleotide, no ligand
[4] = ligand present: flavin mononucleotide, designed as: ON switch for flavin mononucleotide

GAUUGAGAGCAGGAUAUCUUAGAAAUGUAUUAAAGAGAAGGGCUCACAUGAGGAUCACCCAUGUGGUCCUAGAU
apparent Kd [1]: 20.2 nM | apparent Kd [2]: 175 nM

AUAUAGUCAGGAUAUCGAAGUGAGUGUUGGUUUGUAAGGUACGAGAAGGGACAUGAGGAUCACCCAUGUAGGAA
apparent Kd [1]: 40.3 nM | apparent Kd [2]: 38.8 nM

AAGAAGUGAGGAUAUACAUGAGGAUCACCCAUGUAAAGAAGAAGAGGAGAGAAUAAAGGUAGAAGGCACAAGAA
apparent Kd [1]: 45.8 nM | apparent Kd [2]: 46 nM

GGAUAUAUUACAUGAGGAUCACCCAUGUCAGAAAGGGUAAUCAGAAGGUACUAUUAGAGAAAGAGUAAGGAUAUGAUUAUAUCC
apparent Kd [3]: 630 nM | apparent Kd [4]: 147 nM

AGCAUGUGAGGAUAUGCGGACUCCAGUAAAUCUGAAGUCCAGUAGAAGGCACAUGAGGAUCACCCAUGUGAUAA
apparent Kd [1]: 92.9 nM | apparent Kd [2]: 112 nM

ACAUGAGGAUCACCCAUGUAUACAUAGGAUAUUGGUGAUCAGGGAUGUUUUACAGGAUAUGUCUGCGAGAAGGAUGCAAGUUGU
apparent Kd [3]: 360 nM | apparent Kd [4]: 70.4 nM

CUUGUUGUCGAGGAUAUGCACCAGCUCACUGACGCAGAAGGCGACACAUGAGGAUCACCCAUGUCAGUUCGCGU
apparent Kd [1]: 37.4 nM | apparent Kd [2]: 225 nM

ACUUUAGUAUCACAUGUAUUACAUGAGGAUCACCCAUGUUACUAGGAUAUGUAUUAGAAUUUACAACAGAAGGAGUUAAUUUGU
apparent Kd [1]: 7.92 nM | apparent Kd [2]: 7.59 nM

AAUCUGUCGGUAGGAUAUCAGUUAGGAGAGCCGACAUGAGGAUCACCCAUGUACAGAAUCAAGGGUGAGAAGGACCGGGUAGUA
apparent Kd [3]: 114 nM | apparent Kd [4]: 111 nM

UUUUUAUAAGAGAAGGAGGACUUCAUGAGGAUCACCCAUGUGUUAGUACUUAGGAUAUUUAAUAACAUGAGGAUCACCCAUGUC
apparent Kd [3]: 49.4 nM | apparent Kd [4]: 49.2 nM

GUGUCUAACUAGAAGGCCGUAUGCAAAGCAUACGGAGGAUAUGGGUUCCGGAAACGGACAUGAGGAUCACCCAUGUGGCACAAA
apparent Kd [3]: 94.3 nM | apparent Kd [4]: 13.4 nM

GCACAUGAUACAGGAUAUGUUUUUUAAUUUAUUAUGAGUUAUAUAUUAUUUACAGAAGGGUAUACAUGAGGAUCACCCAUGUGC
apparent Kd [1]: 40.9 nM | apparent Kd [2]: 31.4 nM

GGUACUAUCACAGGAUAUGCUUUCCUUUGGGAAGCAGAAGGGUGUAACAUGAGGAUCACCCAUGUGGUGCCAGGGCGCGAGCCC
apparent Kd [3]: 137 nM | apparent Kd [4]: 16.7 nM

UUGGACGUCGUAGGAUAUGUAGGACAUUCCUACAUGAGGAUCACCCAUGUUGACAUGGAAGAAGGACAGAAGGACGAUGUCCAU
apparent Kd [3]: 152 nM | apparent Kd [4]: 10.6 nM

CUCCCAUGUGUAGGAUAUAGAAAACCGAAAUGGCUAGAAGGACACAUGAGGAUCACCCAUGUAACCUUAACUUAGUGUACCGGG
apparent Kd [1]: 53.3 nM | apparent Kd [2]: 124 nM

GUAGAACAUGAGGAUCACCCAUGUGAUUACGAUGUAGGAUAUGGGCAUGAGAAGUCAUUUCUAGAAGGGCAGAUAA
apparent Kd [3]: 141 nM | apparent Kd [4]: 154 nM

GACAUGGUCUAGAAGGCCUAUCUAUUUAAGUACGAUUUAGAACAGCAUAGGAGGAUAUGGCUAACAUGAGGAUCACCCAUGUUC
apparent Kd [3]: 49 nM | apparent Kd [4]: 23.3 nM

GCAUUGAUAACAGGAUAUAUGUUUCCUACAUGAGGAUCACCCAUGUAGGUGAUCAGCCGAGAAAAGUAGAAGGGUUAUCAAUGC
apparent Kd [3]: 16.7 nM | apparent Kd [4]: 15.4 nM

GGAUGACAAAGUCAUCCAUUACGAACAUGAGGAUCACCCAUGUAGGAUAUGCAACUCAAAGAGUUGCAGAAGGACAUGUGUCUU
apparent Kd [1]: 29.6 nM | apparent Kd [2]: 146 nM

GGAUAGGACACAGGAUAUACGUGCUAGAGAUACUAGCAAAAUUUCCUCACAUGAGGAUCACCCAUGUAGAAGGCUGUCCUAUCG
apparent Kd [1]: 6.15 nM | apparent Kd [2]: 5.95 nM

AACUAACAUGAGGAUCACCCAUGUCAGGAUAUGCAUCAAUCAAUCAAUCAAUCAAUCAGCAGAAGGGACACUAC
apparent Kd [1]: 16.8 nM | apparent Kd [2]: 19.4 nM

CAGACCGGCGUAGGAUAUGUCGACAUGAGGAUCACCCAUGUAAACCUUGUCUGGUCCGGUGUGUGACAGAAGGAUGUCGGCCAU
apparent Kd [1]: 14.6 nM | apparent Kd [2]: 27.9 nM

UCAGUAGAGUGAGGAUAUACGAAAGGCGAUCCAUACAUGAGGAUCACCCAUGUAGAAGGCACUCUACUGUAAGUCGGAAACGAC
apparent Kd [1]: 173 nM | apparent Kd [2]: 12.3 nM

AUUUAUGGCCAGAAGGACAUGAGGAUCACCCAUGUAGGAUAUGGACGAUUUUGCUCGGCGGUUCGUUAAGAAAGCACCGGUGGU
apparent Kd [3]: 16.5 nM | apparent Kd [4]: 7.39 nM

AAUUGAAACGUAGGAUAUCGCUAUAAAUUAAUUCGAGAAGGACGUACAUGAGGAUCACCCAUGUUAAAUGGUGUAGUUUAGUUG
apparent Kd [1]: 108 nM | apparent Kd [2]: 270 nM

CUAUAUAAUGCCUCAUGUACAUGAGGAUCACCCAUGUUAACUUAGGAUAUAUUUAUAUUGAUAGAGUAGAAGGAAGUACUAUUU
apparent Kd [1]: 14.2 nM | apparent Kd [2]: 12.9 nM

GCAUGUCUUAAGGAUAUGCUUUGGCGUGAGCCGGCAGAAGGUAAGACAUGAGGAUCACCCAUGUUUUCCUAAAA
apparent Kd [1]: 20.5 nM | apparent Kd [2]: 140 nM

GGCUUGCAGCUAGGAUAUGGGCGAUCACAUGAGGAUCACCCAUGUCAACAUCAAAACAAGAUUAACCAGAAGGAGCCGCGGGUC
apparent Kd [3]: 21.3 nM | apparent Kd [4]: 705 nM

CUUUUGUGAGGAUAUCGGUAGUAAUACAAUAGUAUUACUACUGAGAAGGCACAUGAGGAUCACCCAUGUUCCUC
apparent Kd [1]: 49.2 nM | apparent Kd [2]: 305 nM

GAACGUGACAUGAGGAUCACCCAUGUUGCCUGAGCCAGGUCGUAGGAUAUCCUGAUGAUUAAUUUGGAGAAGGGCGACUGGGAA
apparent Kd [3]: 34.4 nM | apparent Kd [4]: 14.3 nM

CGUAAGAUGCAGAAGGUGUUAGCUAGAGCUACGACAUGAGGAUCACCCAUGUACUAGAAACAGUACAAGGAUAUGCAUCUUACC
apparent Kd [3]: 18.8 nM | apparent Kd [4]: 6.58 nM

GCAGCACAGAUUUACAUGAGGAUCACCCAUGUCUAUUGAGAUGAGGAUAUGCAUCGAAUGAAGUUGCAGAAGGCAUUGUGCUGC
apparent Kd [3]: 7.51 nM | apparent Kd [4]: 6 nM

AAAAAAAAAACGCAGGAUAUCCAAAAAAAAACAUGAGGAUCACCCAUGUAAAAAAAAAAAAAAUGGGAGAAGGGUGAAAAAAAAAA
apparent Kd [3]: 114 nM | apparent Kd [4]: 51 nM

GAAUAAUUGAUCCAAUUUUACAACAUGAGGAUCACCCAUGUGCAGGAUAUCGUGAAAGUUAAAUACGAGAAGGGCAAGAACUGU
apparent Kd [1]: 220 nM | apparent Kd [2]: 344 nM

GGAUAGGACAGAGGAUAUACGUUCUAGAGAUACUAGCAAAAUUUCCUCACAUGAGGAUCACCCAUGUAGAAGGCUGUCCUAUCG
apparent Kd [1]: 15.1 nM | apparent Kd [2]: 282 nM

GGAUAGGACAGAGGAUAUACGUGCUAGAGAUACUAGCAAAAUUUCCUCACAUGAGGAUCACCCAUGUAGAAGGCUGUCCGAUCG
apparent Kd [1]: 14.6 nM | apparent Kd [2]: 323 nM

CCUCCGCAUUAGGAUAUCGUCACGGAAACGUGACGAGAAGGAAUGACAUGAGGAUCACCCAUGUUAACGUGAUG
apparent Kd [1]: 52.2 nM | apparent Kd [2]: 270 nM

AGCUCGCGAAGAGGAUAUACAGCGGCGACCUAUCAUGACGAGCGGGUUACAUGAGGAUCACCCAUGUAGAAGGCUUCCCGACUC
apparent Kd [1]: 26.6 nM | apparent Kd [2]: 73.9 nM

ACGCCCUGAGGAUAUCUUAUCCCGUACAUGAGGAUCACCCAUGUUCUCCUCCGGGCUCCGAGAGAAGGCAGGCCCA
apparent Kd [1]: 26.7 nM | apparent Kd [2]: 37 nM

GUAGAACAUGAGGAUCACCCAUGUGAAGACGCAUGAGGAUAUAUCCGUACCUAGCAUACGAUAGAAGGCAUGAUAC
apparent Kd [3]: 113 nM | apparent Kd [4]: 49.7 nM

GAUUAACAUGAGGAUCACCCAUGUCGUUUAAUGGGAGGAUAUACGUGGACCGUAGUCCGCGUAGAAGGCCUAAUUG
apparent Kd [3]: 90.8 nM | apparent Kd [4]: 26.9 nM

GGGUGAUGUAGAGGAUAUCCAGGACGAUACAGAGGAGAAGGCUACAUGAGGAUCACCCAUGUCACCGGGAUAAAGCUGUAGAGU
apparent Kd [1]: 39.8 nM | apparent Kd [2]: 109 nM

UUGCAGUGCGGGUAGGAUAUGUAGGGUGGUACAUGAGGAUCACCCAUGUAUCCACCCUUCGACCGGCAGAAGGGCCUGUCACCGC
apparent Kd [3]: 15.2 nM | apparent Kd [4]: 14.8 nM

CCUAGUUGGUAAGGAUAUCCUACACUAUUCUGACCCGUGCAAGCUACAUGAGGAUCACCCAUGUGGGAGAAGGUGCGUCAACGC
apparent Kd [1]: 13.8 nM | apparent Kd [2]: 15.2 nM

CCUCUACAUGAGGAUCACCCAUGUGAGGAUAUAUGCCCAUUACGCCAAGGGCGUGAUGAUAGAAGGCACAGGGU
apparent Kd [1]: 22.4 nM | apparent Kd [2]: 71.1 nM

GCUGGUCAAGGAUAUGCAAUCGUGCUUCGGCACGUAAGAUCACAUGAGGAUCACCCAUGUAGAAGGUGACCAGC
apparent Kd [1]: 22.5 nM | apparent Kd [2]: 59.8 nM

CGGCUACCCAGUAUGGGUAUUUUUACAGAAGGCCAGGCACAUGAGGAUCACCCAUGUCAAGUUUUGGAGGAUAUGUUAGUGUCG
apparent Kd [3]: 5.58 nM | apparent Kd [4]: 4.25 nM

UAAUAAUAGCAAGGAUAUGGUUAUUAUAAUAUACCAGAAGGUGCACAUGAGGAUCACCCAUGUUUUAUAAUUUGUAAUUUAAAU
apparent Kd [1]: 30.7 nM | apparent Kd [2]: 27.3 nM
